High-throughput results from PubChem.
The list is not random: actives were taken first. Their share in the collection is about 3.8%.
KCNK9 block: inhibitors of human KCNK9 two-pore domain potassium channel; B-score at 10 µM; HEK293 KCNK9, FluxOR thallium flux fluorescence; hits give low values; AID 488922; 310,000 compounds, 1.2% hits;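 active = ratio B-score over 3 SD below the library mean, with starting fluorescence within 5 SD of its mean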;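 also: negative B-score means less thallium flux so channel inhibition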
KCNQ1 block: inhibitors of human KCNQ1 potassium channel. P51787. CHO-K1 KCNQ1, FluxOR thallium flux fluorescence; hits give high values. B-score at 10 µM. 310,000 compounds, 1.3% hits;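 active = compounds whose thallium flux B-score, printed positive for inhibition, exceeds three library SD while starting fluorescence stays within three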;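 also: channel opened by potassium depolarization with thallium stimulus after 20 min compound exposure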
hERG protect: compounds protecting human hERG from proarrhythmic drug block; Q12809; CHO-hERG, FluxOR thallium flux, dofetilide IC70 present; activation (rescue from dofetilide block), less the hit threshold, % at 10 µM; 310,000 compounds, 0.51% hits;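 active = activation above the mean of controls blocked by dofetilide plus 5 SD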;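 also: thallium influx through hERG after potassium depolarization seen as dye fluorescence rise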
Target sequence (Q12809 whole entry, looked up): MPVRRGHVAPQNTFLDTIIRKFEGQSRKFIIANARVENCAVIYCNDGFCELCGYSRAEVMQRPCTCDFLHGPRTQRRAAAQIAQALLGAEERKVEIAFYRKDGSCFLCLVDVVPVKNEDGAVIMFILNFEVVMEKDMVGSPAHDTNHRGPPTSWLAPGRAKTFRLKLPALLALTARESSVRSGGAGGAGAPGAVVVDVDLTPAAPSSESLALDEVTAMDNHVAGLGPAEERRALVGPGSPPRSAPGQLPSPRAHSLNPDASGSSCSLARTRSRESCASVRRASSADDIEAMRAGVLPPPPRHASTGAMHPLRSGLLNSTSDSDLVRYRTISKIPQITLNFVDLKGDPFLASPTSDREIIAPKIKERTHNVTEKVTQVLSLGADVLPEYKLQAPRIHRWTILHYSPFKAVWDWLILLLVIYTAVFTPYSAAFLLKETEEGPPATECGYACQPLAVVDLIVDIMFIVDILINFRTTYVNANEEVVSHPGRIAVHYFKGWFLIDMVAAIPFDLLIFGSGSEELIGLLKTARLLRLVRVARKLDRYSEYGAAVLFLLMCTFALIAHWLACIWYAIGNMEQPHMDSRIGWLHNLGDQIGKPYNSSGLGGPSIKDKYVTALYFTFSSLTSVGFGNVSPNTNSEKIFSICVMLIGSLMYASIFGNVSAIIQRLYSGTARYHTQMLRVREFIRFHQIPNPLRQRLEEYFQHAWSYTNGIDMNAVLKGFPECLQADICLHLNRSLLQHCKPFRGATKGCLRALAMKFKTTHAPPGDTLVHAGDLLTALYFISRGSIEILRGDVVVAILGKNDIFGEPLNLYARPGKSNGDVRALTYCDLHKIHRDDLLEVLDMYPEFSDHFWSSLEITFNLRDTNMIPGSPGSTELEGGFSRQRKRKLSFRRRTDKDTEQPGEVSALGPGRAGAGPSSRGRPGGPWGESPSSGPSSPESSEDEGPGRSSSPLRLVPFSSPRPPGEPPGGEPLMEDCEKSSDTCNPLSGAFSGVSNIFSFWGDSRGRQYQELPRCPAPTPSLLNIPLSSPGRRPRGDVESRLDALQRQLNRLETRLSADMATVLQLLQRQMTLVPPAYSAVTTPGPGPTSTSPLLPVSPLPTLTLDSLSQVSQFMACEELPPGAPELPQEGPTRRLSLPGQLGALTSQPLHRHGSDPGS
KCNK3 inh: human KCNK3 channel inhibition, primary screen; B-score at 10 µM; O14649; CHO-KCNK3 thallium flux, FluxOR fluorescence; hits give low values; 340,000 compounds, 0.84% hits;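 active = B-score under library mean minus 4 SD, starting fluorescence ratio at most library mean plus 5 SD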;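 also: more negative B-score means stronger inhibition of thallium flux through KCNK3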
Kir21 block: blocks the mouse Kir2.1 inward-rectifier potassium channel | 310,000 compounds, 0.85% hits | B-score at 10 µM | HEK293-Kir2.1, FluxOR thallium flux fluorescence; hits give low values;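 active = fluorescence ratio B-score at or below minus 3 SD of library scores, with starting-brightness B-score within 2 SD, cut at about -4.2 in these data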;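 also: channel flux triggered by added potassium and thallium sulfate stimulus; B-score of peak minus minimum fluorescence over baseline after thallium stimulus; more negative B-score means stronger Kir2.1 block with less thallium influx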
KCNQ1 act: potentiators or activators of human KCNQ1 potassium channel | P51787 | CHO-K1 KCNQ1, thallium flux FluxOR fluorescence; hits give high values | B-score at 10 µM | 310,000 compounds, 0.35% hits | AID 2648;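 active = fluorescence ratio B-score, a plate-corrected score, at least three library SD, with initial intensity B-score within 5 SD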
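Assay system: stable KCNQ1 CHO-K1 line; medium: assay buffer, equal DMSO in all wells; timing: 90 min dye loading and 20 min compound exposure, both at room temperature; technique: kinetic FluxOR thallium fluorescence, 10-s 1-Hz baseline, 110-s post-stimulus read; read-out basis: B score of baseline-normalized fluorescence ratio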
* hit, by the source's call; i = inactive; x = no result shown.

SMILES | KCNK9 block | KCNQ1 block | hERG protect | KCNK3 inh | Kir21 block | KCNQ1 act
CCOC(=O)N1CCC(N2Cc3cccc(C(=O)Nc4ccc(OCC)cc4)c3C2=O)CC1 | i | i | -9.8 | i | 0.06 | i
CCOC(=O)C1(Cc2ccccc2Cl)CCN(S(=O)(=O)N(C)C)CC1 | i | i | -21.3 | i | -2.49 | i
CN(CCC#N)S(=O)(=O)c1cc2c3c(c1)CCN3C(=O)CC2 | i | i | -6.5 | i | -0.06 | i
COc1cc(/C=C/C(=O)OCC(=O)c2ccc(OC(F)F)cc2)ccc1O | x | x | x | i | x | x
COc1ccccc1NC(=O)c1ccccc1NS(=O)(=O)c1cccs1 | i | 6* | -12.1 | i | 0.85 | i
COc1ccc(NC(=O)CSc2nnc(COc3ccccc3)n2Cc2ccco2)cc1OC | i | i | 5.1* | i | 2.11 | i
COc1c(CC=C(C)C)cc(C2CC(=O)c3c(O)cc(O)cc3O2)cc1CC=C(C)C (stereo not drawn) | i | 8* | -13.2 | i | -1.05 | i
CCN(CC)C(=O)CCCc1c[nH]c2ccccc12 | i | i | 2.3 | i | 0.31 | i
CN(C(=O)c1cc(-c2ccc3c(c2)OCO3)on1)c1ccccc1 | i | i | -3.6 | i | -1.38 | i
CN1C(=O)/C(=C/c2ccc(O)c([N+](=O)[O-])c2)N(C)C1=S | i | i | -5.2 | i | -0.23 | i
COC(=O)c1ccccc1NC(=S)N(Cc1ccc2c(c1)OCO2)Cc1cc2ccc(C)cc2[nH]c1=O | i | 6* | -7.4 | i | -0.01 | i
CCNC(=O)CC1C(=O)N(c2ccc(F)cc2)C(=S)N1CCc1ccncc1 (stereo not drawn) | i | i | -11.2 | i | 0.52 | i
Cn1c(=O)c2c(nc(N3CCc4ccccc4C3)n2Cc2ccc(Br)cc2)n(C)c1=O | -7* | i | -10.9 | i | 0.22 | i
CCOC(=O)C1=C(c2ccccc2)NC(SCC(=O)Nc2ccc(C)cc2)=C(C#N)C1c1ccco1 (stereo not drawn) | i | i | 3.2 | i | 2.3 | i
COc1ccc(CN2CCN(CC=C(C)C)C(CCO)C2)cc1Cn1cccn1 (stereo not drawn) | i | i | -4.1 | i | -0.02 | i
C=CCN1C(=O)/C(=C\C=C2\N(C)c3ccccc3C2(C)C)SC1=S | i | i | -9.6 | i | -3.06 | i
Cc1cc2nc3ccc(=[N+](C)C)cc-3sc2cc1N | i | 6* | -12.1 | i | 2.24 | i
O=C(c1cccc(S(=O)(=O)N2CCc3ccccc32)c1)N1CCN(c2ccccc2)CC1 | x | x | x | -8.87* | x | x
Cc1ccc(CSc2nnc([C@@H]3CCCN3C(=O)OC(C)(C)C)o2)cc1 | i | i | -6.7 | i | -7.13* | i
CCOC(=O)C1CCN(C(=O)Cc2c(C(=O)O)n(CC)c3ccccc23)CC1 | i | i | 5.5* | i | -0.6 | i
O=C(OCn1ncc(Cl)c(Cl)c1=O)c1ccc(C(F)(F)F)cc1 | i | i | -11.8 | i | 0.34 | i
CCC(C)n1c(SCC(=O)Nc2cc(C)on2)nc2ccccc2c1=O (stereo not drawn) | i | i | -4.8 | i | 0.03 | i
COc1ccc2oc(=O)cc(-c3cc4cccc(OC)c4o3)c2c1 | i | i | -5.0 | i | -0.43 | i
Clc1ccc(Nc2ccc(NCc3ccccc3)nn2)cc1 | i | i | -11.1 | i | -5.46* | i
Fc1ccc(CNCCC(Cc2ccccc2)c2ccco2)cc1 (stereo not drawn) | i | i | -13.5 | i | -15.1* | i
SMILES | KCNK9 block | KCNQ1 block | hERG protect | KCNK3 inh | Kir21 block | KCNQ1 act
Cc1ccc(NC(=O)c2cccc(OCc3c(C)noc3C)c2)cc1S(=O)(=O)Nc1ccccc1Cl | i | i | -5.8 | i | -0.31 | i
CCCCNCCOCCOc1ccc(Cl)cc1Br | i | i | -10.3 | i | -6.06* | i
OC(CNCCc1ccc(C(F)(F)F)cc1)COC(c1ccccc1)c1ccccc1 (stereo not drawn) | i | i | -26.6 | i | -7.88* | i
CCN(CC)CCN(Cc1cc2cccc(C)c2[nH]c1=O)C(=S)Nc1ccccc1 | i | i | -10.6 | i | -0.52 | i
O=C(c1coc2ccc(O)c(CN3CCOCC3)c12)C1CC1 | i | i | -5.7 | i | 0 | i
S=c1[nH]nc(-c2ccccn2)n1/N=C/c1ccc(-c2ccccc2Br)o1 | i | i | 13.7* | i | -0.79 | i
COc1ccc2cnn(CCOc3cc(C)ccc3C(C)C)c(=O)c2c1OC | i | i | -15.8 | i | -4.75* | i
C=CCN(C(=O)c1ccccc1)C1CCS(=O)(=O)C1 (stereo not drawn) | i | i | -2.2 | i | 2.03 | i
COc1ccccc1-c1cc(C(F)(F)F)nc(S(C)(=O)=O)n1 | i | i | -9.7 | i | 1.4 | i
COc1ccc(COCC(O)CN(Cc2ccco2)Cc2ccccc2O)cc1 (stereo not drawn) | i | i | -11.6 | i | -6.69* | i
NC(=O)c1nsc(C(=O)N(CC(=O)NCc2ccc3c(c2)OCO3)C2CCCCC2)c1N | i | i | -27.9 | i | 0.07 | i
CC(OC(=O)c1ccc(Br)o1)C(=O)NCC1CCCCC1 (stereo not drawn) | x | x | x | i | x | x
CC(C)N1C(=O)/C(=C/c2nc3ccccc3c(=O)n2-c2ccccc2)c2ccccc21 | i | 6* | -19.5 | i | -0.51 | i
CC(=O)Oc1ccc(/C=N/NC(=S)Nc2ccccc2)cc1 | i | i | -12.8 | i | 0.37 | i
CC(C)c1ccc(NC(=O)C(c2ccc3c(c2)OCO3)N2CCC3(CC2)OCCO3)cc1 (stereo not drawn) | i | i | -10.1 | i | 0.78 | i
COc1ccc(C(=O)c2coc3ccc(O)c(CN4CCOCC4)c23)cc1 | i | i | -7.2 | i | -4.65* | i
COc1ccc(CC(=O)Nc2ccc(N3CCCC3)c(C)c2)cc1 | i | i | -5.2 | i | -9.82* | i
COc1ccc(C[C@H]2CN3C(=NC[C@@H]3C(C)C)N2C[C@H](C)NC(=O)c2ccc(C)c(Br)c2)cc1 | i | i | -20.4 | i | -7.9* | i
CC(CCc1ccc(O)cc1)NC1C2CC3CC(C2)CC1C3 (stereo not drawn) | i | i | -4.5 | i | -3.79 | i
CNCCCCOc1ccccc1-c1ccccc1 | i | i | -5.0 | i | -6.42* | i
O=C1CC(C(=O)Nc2cccc3ccccc23)C2(CCCC2)O1 (stereo not drawn) | i | i | 7.8* | i | -2.15 | i
CCCCn1c(-c2csc(CC)c2)n[nH]c1=S | i | i | -7.8 | i | -1.14 | i
O=C(CCl)N1CCN2C(=O)c3ccccc3C12c1ccc(Cl)cc1 (stereo not drawn) | i | i | -23.6 | i | -4.57* | i
CCc1noc(C)c1C(=O)OCC(=O)NC(C)c1ccccc1 (stereo not drawn) | x | x | x | i | x | x
Brc1nnc2n1-c1ccccc1Sc1ccccc1-2 | i | i | -8.1 | i | -6.02* | i
